Measured values of several laboratories.
Protocols differ between the studies behind these lines.
Target: Serine/threonine-protein kinase Nek7 (NEK7, Homo sapiens, UniProt Q8TDX7)

CCN(CC)c1ccc(C2=NNC(=O)CC2C)cc1[N+](=O)[O-] (stereo not drawn)
remaining activity (enzyme activity; inhibitor; 10 µM): 107%

Nc1c(C(=O)NCc2ccc(C(=O)NCCCC3CCCCC3)cc2)cnn1-c1ccccc1
remaining binding (cell-free assay; competition with immobilised ligand; 0.1 µM): 99%

CC/C(=N\NC(=O)NCc1cccc(O)c1)c1ccc(O)c(C)c1O
inhibition (enzyme activity; inhibitor; 0.1 µM): 6.5%

Cc1c[nH]c2nccc(Oc3c(F)cc(Nc4cc(Cl)nc(N)n4)cc3F)c12
remaining binding (cell-free assay; competition with immobilised ligand; 0.1 µM): 100%

COc1cccc2c(NCc3ccccc3)nc(-n3c(N)nc4ccccc43)nc12
inhibition (target engagement in cells; inhibitor; chemoproteomics; 20 mM): -1%

O=C(Nc1cnn(-c2csc(C(=O)NC3COC3)c2)c1)Nc1c(F)cccc1Cl
remaining activity (enzyme activity; inhibitor; 5 µM): 88.1%

N#Cc1ccc(Nc2ccc3[nH]c(=O)[nH]c3c2)c(Cl)c1
remaining binding (cell-free assay; competition with immobilised ligand; 1 µM): 100%

CCC1(CC)NC(=O)c2c(c3ccc(Cl)c(Cl)c3n2C)C1C#N (stereo not drawn)
ΔTm (thermal stability; DSF; 10 µM): -0.4 °C

CCN1CCN(Cc2ccc(NC(=O)c3ccc(C)c(Oc4ccnc5[nH]ccc45)c3)cc2C(F)(F)F)CC1
inhibition (target engagement in cells; inhibitor; chemoproteomics; A-375; 5 µM): 0.277%

CCN1CCC2(CC1)NC(=O)c1c(c3ccc(Cl)c(Cl)c3n1C)C2C#N (racemic)
ΔTm (thermal stability; DSF; 10 µM): -0.2 °C

O=C(O)[C@H]1[C@H](Cn2nnc3ccccc3c2=O)CC[C@@H]1C(=O)c1ccc(OCCC2CCOCC2)cc1
remaining binding (cell-free assay; competition with immobilised ligand; 1 µM): 100%

COc1cc(Cl)c(C(=O)N[C@@H](CN[C@H]2CC[C@@H](N)CC2)Cc2ccc(C#N)cc2)cc1-c1ccc(CN[C@H](C)c2ccc(C)cc2)o1
remaining activity (enzyme activity; inhibitor; 1 µM): 99%

CCN(CC)CCNC(=O)c1c(C)[nH]c(/C=C2\C(=O)Nc3ccc(F)cc32)c1C
inhibition (enzyme activity; inhibitor; 0.3 µM): -8%

O=C1Nc2ccc(Cl)cc2C1=Cc1cc(Cl)c(O)c(Cl)c1
remaining signal (cell-free assay; 0.5 µM): 100%

CC(C)(C)c1nc(-c2cccc(NS(=O)(=O)c3c(F)cccc3F)c2F)c(-c2ccnc(N)n2)s1
remaining activity (enzyme activity; inhibitor; radiometric; 1 µM): 42%

Cc1cnc(NC2CCOCC2)nc1-n1cnc(C(=O)NC(CN)c2cc(F)cc(Cl)c2)c1 (stereo not drawn)
remaining activity (enzyme activity; inhibitor; radiometric; 1 µM): 99%

Cn1c2c(c3ccc(Cl)c(Cl)c31)C(C#N)C1(CCCC1)NC2=O (stereo not drawn)
ΔTm (thermal stability; DSF; 10 µM): 0 °C

CCCCNc1ncc2c(-c3ccc(F)cc3)nn(C[C@H]3CC[C@H](N)CC3)c2n1
inhibition (target engagement in cells; inhibitor; chemoproteomics; 20 mM): 6.6%

CCCS(=O)(=O)Nc1ccc(F)c(C(=O)c2c[nH]c3ncc(-c4ccc(Cl)cc4)cc23)c1F
inhibition (enzyme activity; inhibitor; 1 µM): < 10%

CCOC(=O)c1cc2cc(-c3cc(C(=O)NCc4ccc(C(=O)O)cc4)nn3C)ccc2[nH]1
remaining binding (cell-free assay; competition with immobilised ligand; 0.1 µM): 100%

Cc1sc(C(=O)NC2COC2)cc1-n1cc(NC(=O)Nc2c(F)cccc2Cl)cn1
remaining activity (enzyme activity; inhibitor; 10 µM): 100%

Cn1c2c(c3ccc(Cl)c(Cl)c31)C(C#N)C1(CCNCC1)NC2=O (racemic)
ΔTm (thermal stability; DSF; 10 µM): -0.1 °C

C[C@@H](c1cccc(C#N)c1)n1cc(Cl)cc(C(N)=O)c1=N
remaining binding (cell-free assay; competition with immobilised ligand; 1 µM): 89%

Cc1ccc(Nc2nccc(N(C)c3ccc4c(C)n(C)nc4c3)n2)cc1S(N)(=O)=O
inhibition (enzyme activity; inhibitor; 10 µM): -6%

CC(C)(O)[C@H]1CC[C@H](Nc2ccc3ncc(-c4cccc(C(F)(F)F)c4)n3n2)CC1
remaining activity (enzyme activity; inhibitor; 1 µM): 93.6%

CNC(=O)c1cc(Oc2ccc(NC(=O)Nc3ccc(Cl)c(C(F)(F)F)c3)cc2)ccn1
inhibition (enzyme activity; inhibitor; 0.3 µM): -9%

O=C1NC(c2ccccn2)Sc2ccccc21 (stereo not drawn)
remaining binding (cell-free assay; competition with immobilised ligand; 1 µM): 68%

N#CCCc1ccc2c(c1)-c1[nH]c3ccc([N+](=O)[O-])cc3c1CC(=O)N2
remaining signal (cell-free assay; 0.5 µM): 87.4%

Cn1c2c(c3ccc(Cl)c(Cl)c31)C(C#N)C1(CCOCC1)NC2=O (stereo not drawn)
ΔTm (thermal stability; DSF; 10 µM): -0.5 °C

CC(C)(O)c1cncc(-c2nc3ccc(F)cc3n2C2CC2)c1
remaining binding (cell-free assay; competition with immobilised ligand; 1 µM): 100%
